Measured values published in ChEMBL document CHEMBL4371016, “Proline- and Arginine-Rich Peptides as Flexible Allosteric Modulators of Human Proteasome Activity” (J Med Chem, 2019).
The source made the active and inactive calls. The rule behind the calls is not given here. Residues, ends and D or L forms follow the SMILES beside them.

Tests used:
[1] = target: T1, Proteasome Macropain subunit MB1 (Homo sapiens) (UniProt P28074); assay: Positive allosteric modulation of latent human erythrocytes 20S proteasome chymotrypsin like activity at 25 uM using Suc-LLVY-AMC as substrate measured every 2 mins up to 60 mins by fluorescence assay relative to control
T1 sequence (whole entry): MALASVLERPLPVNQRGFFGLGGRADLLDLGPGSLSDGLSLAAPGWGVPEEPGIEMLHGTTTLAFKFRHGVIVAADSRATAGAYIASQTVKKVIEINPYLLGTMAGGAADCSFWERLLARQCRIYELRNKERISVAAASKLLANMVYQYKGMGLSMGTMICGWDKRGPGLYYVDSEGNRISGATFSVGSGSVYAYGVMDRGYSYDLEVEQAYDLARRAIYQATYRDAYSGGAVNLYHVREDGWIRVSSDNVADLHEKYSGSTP

[2] = target: T1, Proteasome Macropain subunit MB1 (Homo sapiens); assay: Positive allosteric modulation of latent human erythrocytes 20S proteasome chymotrypsin like activity using LFP as substrate measured every 2 mins up to 60 mins by fluorescence assay
[3] = target: T1, Proteasome Macropain subunit MB1 (Homo sapiens); assay: Negative allosteric modulation of SDS-activated human erythrocytes 20S proteasome chymotrypsin like activity up to 10 uM using LFP as substrate measured every 2 mins up to 60 mins by fluorescence assay
[4] = target: T2, 20S proteasome (Homo sapiens) (UniProt P49721+P20618+P28074+P28062+P28065+P28072+P25786+P25787+P25788+P25789+P28066+P60900+O14818+Q8TAA3+P40306+A5LHX3+P49720+P28070+Q99436); assay: Negative allosteric modulation of SDS-activated human erythrocytes 20S proteasome assessed as reduction in human alpha-synuclein degradation at 1 uM after 1 hr by SDS-PAGE analysis
Method in brief: (§1)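 Human α-synuclein or yeast enolase digested by human 20S activated with 0.01% SDS (20S:substrate 1:100 pmol α-syn, 1:10 pmol enolase) in 20 mM HEPES pH 7.4 at 37 °C for 1 h (α-syn) or 4 h (enolase). DMSO at or below 0.05%. SDS–PAGE (12% or 10%) with Coomassie staining; remaining substrate densitometry as percent of control; at least three experiments, mean ± SEM.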

[5] = target: T2, 20S proteasome (Homo sapiens); assay: Positive allosteric modulation of SDS-activated human erythrocytes 20S proteasome assessed as increase in yeast enolase degradation at 10 uM after 4 hr by SDS-PAGE analysis
[6] = target: T2, 20S proteasome (Homo sapiens); assay: Positive allosteric modulation of SDS-activated human erythrocytes 20S proteasome assessed as increase in human alpha-synuclein degradation at 10 uM after 1 hr by SDS-PAGE analysis
[7] = target: T3, Proteasome component C5 (Homo sapiens) (UniProt P20618); assay: Positive allosteric modulation of latent human erythrocytes 20S proteasome caspase like activity at 10 uM measured every 1 min up to 60 mins by fluorescence assay relative to control
T3 sequence (whole entry): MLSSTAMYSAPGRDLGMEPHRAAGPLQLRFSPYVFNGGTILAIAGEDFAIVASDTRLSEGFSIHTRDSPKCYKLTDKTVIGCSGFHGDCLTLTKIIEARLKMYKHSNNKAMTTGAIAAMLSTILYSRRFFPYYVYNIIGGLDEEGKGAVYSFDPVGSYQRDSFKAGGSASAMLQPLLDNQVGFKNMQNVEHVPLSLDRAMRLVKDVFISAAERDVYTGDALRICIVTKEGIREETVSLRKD

[8] = target: T2, 20S proteasome (Homo sapiens); assay: Positive allosteric modulation of SDS-activated human erythrocytes 20S proteasome assessed as increase in yeast enolase degradation at 1 uM after 4 hr by SDS-PAGE analysis relative to control
[9] = target: Proteasome subunit beta type-6 (Homo sapiens) (UniProt P28072); assay: Positive allosteric modulation of latent human erythrocytes 20S proteasome caspase like activity at 10 uM using Z-LLE-AMC as substrate measured every 1 min up to 60 mins by fluorescence assay relative to control
Proteasome subunit beta type-6 (Homo sapiens), sequence (P28072 whole entry, looked up): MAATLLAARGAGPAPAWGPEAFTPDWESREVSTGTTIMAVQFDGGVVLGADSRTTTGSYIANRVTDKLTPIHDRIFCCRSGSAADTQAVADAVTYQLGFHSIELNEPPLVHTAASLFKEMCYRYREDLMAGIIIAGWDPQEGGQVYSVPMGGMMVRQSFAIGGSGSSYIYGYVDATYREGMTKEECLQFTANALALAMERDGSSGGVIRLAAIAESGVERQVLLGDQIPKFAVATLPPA

[10] = target: T1, Proteasome Macropain subunit MB1 (Homo sapiens); assay: Positive allosteric modulation of latent human erythrocytes 20S proteasome chymotrypsin like activity up to 10 uM using LFP as substrate measured every 2 mins up to 60 mins by fluorescence assay
[11] = target: T1, Proteasome Macropain subunit MB1 (Homo sapiens); assay: Negative allosteric modulation of SDS-activated human erythrocytes 20S proteasome chymotrypsin like activity using Suc-LLVY-AMC as substrate measured every 2 mins up to 60 mins by fluorescence assay
Method in brief: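 1.4 nM CP (0.001 mg/mL) in 50 mM Tris-HCl pH 8.0, activated with 0.005% SDS where stated, otherwise latent. Suc-LLVY-AMC at 100 μM final. AMC fluorescence read every 2 min up to 60 min at 37 °C. Activity relative to DMSO-treated enzyme, from at least three independent replicates. Peptide stocks 10 mM in DMSO.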

[12] = target: T1, Proteasome Macropain subunit MB1 (Homo sapiens); assay: Positive allosteric modulation of latent human erythrocytes 20S proteasome chymotrypsin like activity at 1 uM using Suc-LLVY-AMC as substrate measured every 2 mins up to 60 mins by fluorescence assay
[13] = target: T2, 20S proteasome (Homo sapiens); assay: Negative allosteric modulation of SDS-activated human erythrocytes 20S proteasome assessed as reduction in human alpha-synuclein degradation at 10 uM after 1 hr by SDS-PAGE analysis; method in brief: as §1
[14] = target: T2, 20S proteasome (Homo sapiens); assay: Negative allosteric modulation of SDS-activated human erythrocytes 20S proteasome assessed as reduction in yeast enolase degradation at 1 uM after 4 hr by SDS-PAGE analysis
[15] = target: T2, 20S proteasome (Homo sapiens); assay: Negative allosteric modulation of SDS-activated human erythrocytes 20S proteasome assessed as reduction in yeast enolase degradation at 10 uM after 4 hr by SDS-PAGE analysis
[16] = target: T1, Proteasome Macropain subunit MB1 (Homo sapiens); assay: Positive allosteric modulation of latent human erythrocytes 20S proteasome chymotrypsin like activity up to 10 uM using LFP as substrate measured every 2 mins up to 60 mins by fluorescence assay
[17] = target: Proteasome Macropain subunit (Homo sapiens) (UniProt P49721); assay: Negative allosteric modulation of SDS-activated human erythrocytes 20S proteasome trypsin like activity at 10 uM using Boc-LRR-AMC as substrate measured every 2 mins up to 60 mins by fluorescence assay
Proteasome Macropain subunit (Homo sapiens), sequence (P49721 whole entry): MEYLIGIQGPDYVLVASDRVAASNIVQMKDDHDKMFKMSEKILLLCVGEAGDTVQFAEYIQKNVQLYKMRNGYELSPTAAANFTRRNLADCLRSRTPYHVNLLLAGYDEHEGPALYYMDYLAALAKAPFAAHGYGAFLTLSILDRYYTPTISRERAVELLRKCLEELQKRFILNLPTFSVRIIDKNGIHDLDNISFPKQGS

[18] = target: T3, Proteasome component C5 (Homo sapiens); assay: Negative allosteric modulation of SDS-activated human erythrocytes 20S proteasome caspase like activity at lower concentration using Z-LLE-AMC as substrate measured every 2 mins up to 60 mins by fluorescence assay

`CC(C)C[C@H](NC(=O)[C@@H]1CCCN1C(=O)[C@@H]1CCCN1C(=O)[C@@H]1CCCN1C(=O)[C@@H]1CCCN1C(=O)[C@H](CCCNC(=N)N)NC(=O)[C@H](CCCNC(=N)N)NC(=O)[C@@H](N)CCCNC(=N)N)C(=O)N[C@@H](Cc1ccc(O)cc1)C(=O)N[C@@H](C)C(=O)O` (H-RRRPPPPLYA-OH) was tested, and the fold change (FC) [1] was < 7, the Activity [2] was “Dose-dependent effect” and the Activity [3] was “inactive”. For the same compound, the Activity [4] was “inactive”, the Activity [5] was “Active” and the Activity [6] was “Active”. For the same compound, the fold change (FC) [7] was 5 to 7, the Activity [8] was “Active” and the fold change (FC) [9] was 5 to 7.
With `CC(C)C[C@H](NC(=O)[C@H](Cc1ccc(O)cc1)NC(=O)[C@@H]1CCCN1C(=O)[C@@H]1CCCN1C(=O)[C@@H]1CCCN1C(=O)[C@@H]1CCCN1C(=O)[C@H](CCCNC(=N)N)NC(=O)[C@H](CCCNC(=N)N)NC(=O)[C@@H](N)CCCNC(=N)N)C(=O)N1CCC[C@H]1C(=O)N[C@@H](CCCNC(=N)N)C(=O)N[C@@H](Cc1c[nH]c2ccccc12)C(=O)NCC(=O)O` (H-RRRPPPPYLPRWG-OH) the Activity [10] was “inactive” and the Activity [3] was “Active”.
In the case of `CC(C)C[C@H](NC(=O)[C@H](Cc1ccc(O)cc1)NC(=O)[C@@H]1CCCN1C(=O)[C@@H]1CCCN1C(=O)[C@H](CCCNC(=N)N)NC(=O)[C@@H]1CCCN1C(=O)[C@H](CCCNC(=N)N)NC(=O)[C@H](CCCNC(=N)N)NC(=O)[C@@H](N)CCCNC(=N)N)C(=O)N1CCC[C@H]1C(=O)N[C@@H](CCCNC(=N)N)C(=O)O` (H-RRRPRPPYLPR-OH), the Activity [11] was “Dose-dependent effect”, the Activity [12] was “Active” and the Activity [10] was “inactive”. For the same compound, the Activity [3] was “Active”, the Activity [13] was “Active” and the Activity [14] was “inactive”. For the same compound, the Activity [15] was “inactive”, the Activity [16] was “inactive” and the Activity [17] was “Active”. For the same compound, the Activity [18] was “Active”.
For `CC(C)C[C@H](NC(=O)[C@H](Cc1ccc(O)cc1)NC(=O)[C@@H]1CCCN1C(=O)[C@@H]1CCCN1C(=O)[C@H](CCCNC(=N)N)NC(=O)[C@@H]1CCCN1C(=O)[C@H](CCCNC(=N)N)NC(=O)[C@H](CCCNC(=N)N)NC(=O)[C@@H](N)CCCNC(=N)N)C(=O)N1CCC[C@H]1C(=O)N[C@@H](CCCNC(=N)N)C(=O)N[C@@H](Cc1ccccc1)C(=O)NCC(=O)O` (H-RRRPRPPYLPRFG-OH), the Activity [12] was “Active”, the Activity [10] was “inactive” and the Activity [3] was “Active”. For the same compound, the Activity [4] was “Active”, the Activity [13] was “Active” and the Activity [14] was “Active”. The Activity [15] was “Active”, the Activity [16] was “inactive” and the Activity [17] was “Active”. For the same compound, the Activity [18] was “Active”.
With `CC(C)C[C@H](NC(=O)[C@H](Cc1ccc(O)cc1)NC(=O)[C@@H]1CCCN1C(=O)[C@@H]1CCCN1C(=O)[C@H](CCCNC(=N)N)NC(=O)[C@@H]1CCCN1C(=O)[C@H](CCCNC(=N)N)NC(=O)[C@H](CCCNC(=N)N)NC(=O)[C@@H](N)CCCNC(=N)N)C(=O)N1CCC[C@H]1C(=O)N[C@@H](CCCNC(=N)N)C(=O)N[C@@H](Cc1c[nH]c2ccccc12)C(=O)NCC(N)=O` (H-RRRPRPPYLPRWG-NH2) the Activity [10] was “inactive”, the Activity [3] was “Active” and the Activity [16] was “inactive”. For the same compound, the Activity [17] was “Active” and the Activity [18] was “Active”.
In the case of `CC(C)C[C@H](NC(=O)[C@H](Cc1ccc(O)cc1)NC(=O)[C@H](CCCNC(=N)N)NC(=O)[C@H](CCCNC(=N)N)NC(=O)[C@@H](N)CCCNC(=N)N)C(=O)N1CCC[C@H]1C(=O)N[C@@H](CCCNC(=N)N)C(=O)N[C@@H](Cc1c[nH]c2ccccc12)C(=O)NCC(=O)O` (H-RRRYLPRWG-OH), the Activity [11] was “Dose-dependent effect”, the Activity [10] was “inactive” and the Activity [3] was “Active”. The Activity [16] was “inactive”, the Activity [17] was “Active” and the Activity [18] was “Active”.
In the case of `CC(C)C[C@H](NC(=O)[C@H](Cc1ccc(O)cc1)NC(=O)[C@H](CCCNC(=N)N)NC(=O)[C@H](CCCNC(=N)N)NC(=O)[C@@H](N)CCCNC(=N)N)C(=O)N1CCC[C@H]1C(=O)N[C@@H](CCCNC(=N)N)C(=O)N[C@@H](Cc1ccc(O)cc1)C(=O)N[C@@H](C)C(N)=O` (H-RRRYLPRYA-NH2), the Activity [11] was “Dose-dependent effect”, the Activity [12] was “Active” and the Activity [10] was “inactive”. For the same compound, the Activity [3] was “Active”, the Activity [13] was “Active” and the Activity [14] was “inactive”. For the same compound, the Activity [15] was “inactive”, the Activity [16] was “inactive” and the Activity [17] was “Active”. The Activity [18] was “Active”.
For `N=C(N)NCCC[C@H](NC(=O)[C@H](CCCNC(=N)N)NC(=O)[C@@H](N)CCCNC(=N)N)C(=O)N[C@@H](Cc1ccc(O)cc1)C(=O)N1CCC[C@H]1C(=O)N[C@@H](CCCNC(=N)N)C(=O)N[C@@H](Cc1c[nH]c2ccccc12)C(=O)NCC(=O)O` (H-RRRYPRWG-OH), the Activity [10] was “inactive”, the Activity [3] was “Active” and the Activity [16] was “inactive”. For the same compound, the Activity [17] was “Active” and the Activity [18] was “Active”.
